From PubChem
Compounds with a hit are over-represented: about 4.6% of the library has one in this group of screens.
OX1R antag-1 = human HCRTR1 antagonism. O43613. CHO/OX1R cells, Fluo-8 calcium fluorescence, orexin A. inhibition, % at 5 µM. actives 0.43% (n = 330,000);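 active = inhibition above its plate's threshold, mean inhibition of all tested compounds on the plate plus 3 SD, cut at about 37% in these data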;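 note: 0% = orexin A challenge wells and 100% = SB-334867-A antagonist wells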
CHO parental Ca = signal in parental CHO cells, OX1R antagonist counter-screen; parental CHO-K1, ATP-induced calcium, Fluo-8 fluorescence; inhibition, % at 5.6 µM; actives 0.63% (n = 330,000);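 active = inhibition above that plate's mean sample inhibition plus 3 SD, cut at about 26% in these data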;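 note: 0% = ATP-challenged DMSO wells and 100% = DMSO wells without ATP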
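Assay system: parental CHO cells; Read-out basis: percent inhibition of ATP-evoked calcium rise, normalized to controls; Benchmarks: ATP and no-ATP DMSO wells; Compound dosing: single nominal dose of 5.6 µM per compound; Signal: Fluo-8 calcium dye fluorescence; Also added: ATP as calcium-mobilizing challenge; Repeats: singlicate.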
TAAR1 antagonist = human TAAR1 antagonism; Q96RJ0; CHO RD-HGA16 TAAR1, Fluo-8 calcium fluorescence, antagonist; inhibition, % at 3 µM; actives 1.5% (n = 360,000); AID 624466;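 active = inhibition above a per-plate cutoff, the mean inhibition of test compounds on that plate plus 3 SD, cut at about 49% in these data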;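 note: 0% = DMSO plus EC80 beta-PEA response and 100% = DMSO alone without agonist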
Target sequence (Q96RJ0 whole entry, looked up): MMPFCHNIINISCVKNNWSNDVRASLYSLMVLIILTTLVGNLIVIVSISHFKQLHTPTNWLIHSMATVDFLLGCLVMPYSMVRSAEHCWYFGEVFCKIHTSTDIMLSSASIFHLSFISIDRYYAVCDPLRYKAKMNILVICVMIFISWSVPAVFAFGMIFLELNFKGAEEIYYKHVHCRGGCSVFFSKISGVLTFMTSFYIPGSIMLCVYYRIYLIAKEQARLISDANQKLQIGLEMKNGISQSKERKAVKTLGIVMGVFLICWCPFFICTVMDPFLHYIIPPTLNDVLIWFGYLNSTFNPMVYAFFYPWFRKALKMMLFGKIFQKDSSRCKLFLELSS
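System: RD-HGA16 CHO cells with stable hTAAR1 and Gα16 | Probe or stimulus: EC80 β-phenethylamine stimulus | Dosing: 3 µM, single point | Times: Dye loading 75 min at 37 °C, then 30 min room temperature | Measured by: Fluo-8 calcium-sensitive fluorescence | Read-out basis: % inhibition of agonist calcium response | Replicates: n of 1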
GPR7 antagonist = blocks human GPR7 receptor signaling; actives 1.1% (n = 290,000); P48145; GPR7-expressing cells, fluorescence antagonist assay; inhibition, % at 4.4 µM; in the data active = inhibition above about 16%, passing the limit was not always enough;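 note: cells stimulated with the agonist NPW; 0% = agonist with vehicle and 100% = vehicle without agonist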
Target sequence (P48145 whole entry, looked up): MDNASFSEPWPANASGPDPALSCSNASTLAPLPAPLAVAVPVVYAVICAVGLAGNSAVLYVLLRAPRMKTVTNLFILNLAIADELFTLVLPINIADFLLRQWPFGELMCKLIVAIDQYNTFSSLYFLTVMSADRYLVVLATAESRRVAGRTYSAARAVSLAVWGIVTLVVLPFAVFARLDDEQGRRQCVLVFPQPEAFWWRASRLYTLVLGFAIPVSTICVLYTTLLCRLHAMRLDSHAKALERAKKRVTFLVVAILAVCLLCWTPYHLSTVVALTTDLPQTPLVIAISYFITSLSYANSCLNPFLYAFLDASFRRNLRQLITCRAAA
TAAR1 agonist = agonists of human TAAR1; actives 0.99% (n = 360,000); activation, % at 3 µM; CHO RD-HGA16 TAAR1, Fluo-8 calcium fluorescence; vehicle wells 0%, saturating PEA agonist 100%;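 active = activation above the mean activation of all test compounds in the run plus 3 SD, cut at about 38% in these data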
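Test system: RD-HGA16 (CHO) cells co-expressing Gα16 and hTAAR1 | Doses: Single dose, 3 µM | Schedule: 17-24 h seeding, 75 min 37 °C dye, 30 min RT | Evaluation: % activation from peak over basal fluorescence ratio, DMSO-to-PEA scaled | Technique: Kinetic Fluo-8 calcium fluorescence | Benchmarks: Low control DMSO, high control PEA (EC100)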
OX1R antag-2 = blocks the human orexin 1 receptor; O43613; inhibition, % at 6.6 µM; OX1R-expressing cells, FRET antagonist read-out; actives 1.8% (n = 330,000); in the data active = inhibition mostly above about 38%, no sharp cut-off; inactive = mostly below about 40%;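 note: 0% = agonist challenge alone and 100% = reference antagonist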
GPR7 antag conf = confirmation of human GPR7 antagonists; inhibition, % at 4.4 µM; shares compounds with GPR7 antagonist; AID 1952; GPR7-expressing cells, calcium fluorescence antagonist mode; actives 52% (n = 2,400); in the data active = inhibition above about 24%;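 note: stimulated with the GPR7 agonist NPW; 0% = agonist plus vehicle and 100% = vehicle alone without agonist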
MCHR1 antag = counter-screen for GPR7 antagonists: antagonists of human MCHR1; inhibition, % at 4.4 µM; shares compounds with GPR7 antagonist; MCHR1-expressing cells, fluorescence antagonist assay; actives 62% (n = 2,400); in the data active = inhibition above about 22%;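 note: 0% = vehicle with agonist and 100% = vehicle without agonist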
Numbers without * were called inactive; . = no result shown.

SMILES	OX1R antag-1	CHO parental Ca	TAAR1 antagonist	GPR7 antagonist	TAAR1 agonist	OX1R antag-2	others
O=C1NC(=S)S/C1=C\c1coc2ccccc2c1=O	-9	-15	-7	27*	0	64*	GPR7 antag conf=1;MCHR1 antag=19
O=[N+]([O-])c1cccc(-n2cc3ccc([N+](=O)[O-])cc3n2)c1	-11	-11	0	.	1	0
C=CCOc1ccccc1C(=O)/C=C1/C(=O)Nc2ccccc21	17	33*	12	37*	2	20	GPR7 antag conf=59*;MCHR1 antag=82*
O=[N+]([O-])c1ccc2c(c1)CO[C@]21O[C@H](CCO)C[C@H](O)[C@H]1O	.	.	3	.	3	.
COc1cc2c(cc1OC)C(C)N(S(=O)(=O)c1cn(C)c(C)n1)CC2 (centres undefined)	4	-5	7	-6	1	3
O=C(Nc1ccccc1C(F)(F)F)C1CCN(C(=O)c2cccs2)CC1	-17	3	3	-4	0	5
COc1ccc(-n2c(-c3ccc(Cl)cc3)c[n+]3c2CCc2ccccc2-3)cc1	-21	-3	5	31*	10	6	GPR7 antag conf=33*;MCHR1 antag=35*
N#CCCn1cc(C=C(C#N)C#N)c(-c2ccc(Cl)cc2)n1	-8	-3	-13	32*	0	30	GPR7 antag conf=12;MCHR1 antag=2
COc1ccc(C(C)NC(=S)NCc2ccc(F)cc2)cc1 (centres undefined)	-3	-7	9	1	9	-2
CCCOc1ccc(-c2csc(N)n2)cc1[N+](=O)[O-]	-16	-7	0	27*	3	24	GPR7 antag conf=13;MCHR1 antag=26*
CS(=O)(=O)N1CCN(c2ccccc2NC(=O)c2ccc([N+](=O)[O-])o2)CC1	-2	-20	8	-15	10	35
COc1cc(C(=O)N/N=C/c2coc3ccc(Cl)cc3c2=O)ccc1O	4	1	-10	31*	3	15	GPR7 antag conf=-7;MCHR1 antag=-1
O=[N+]([O-])c1ccc2c(OCc3nnc(-c4ccccc4Br)o3)ncnc2c1	-14	-15	-12	-2	3	49*
COc1ccc(C2CC(=O)C(c3ccc(C(N)=O)cc3)=CN2Cc2ccccc2)cc1 (centres undefined)	.	.	-4	.	1	.
COC(=O)CN1C(c2ccccc2)=Nc2ccc(Cl)cc2C1c1ccccc1 (centres undefined)	-17	-26	-8	28*	2	24	GPR7 antag conf=4;MCHR1 antag=23*
Cc1ccc(NC(=O)/C(=C/c2cccc([N+](=O)[O-])c2)NC(=O)C2CCCCC2)cc1	-28	-18	-14	-1	3	5
Clc1ccc(Cn2ncc3c(NCc4ccco4)ncnc32)c(Cl)c1	18	2	53*	28*	12	59	GPR7 antag conf=37*;MCHR1 antag=56*
CC1CCc2cc(F)ccc2N1C(=O)c1cccnc1 (centres undefined)	-10	-11	-8	26*	0	-1	GPR7 antag conf=-5;MCHR1 antag=1
O=C1C2=C(CCCC2)C(=O)N1c1cccc(OCCBr)c1	-31	-23	16	-4	8	17
COc1ccc(C(=O)OCC(=O)Nc2nnc(-c3ccccc3)o2)cc1	-12	-12	-27	32*	1	52*	GPR7 antag conf=-3;MCHR1 antag=-12
Cc1ccc(S(=O)(=O)N(C)S(=O)(=O)c2ccc(C#N)cc2)cc1	-16	-4	.	25*	.	9	GPR7 antag conf=19;MCHR1 antag=25*
Cc1ccc(S(=O)(=O)N2CCOCC2)cc1NC(=O)CNc1ccccc1N1CCCC1=O	.	.	-3	.	1	.
CC(C)(C)NC(=O)c1oc2ccccc2c1COc1ccccc1	-20	-25	-4	26*	11	31	GPR7 antag conf=21;MCHR1 antag=35*
COc1ccccc1C(=O)OCC#CCSc1nnc(-c2cccc3ccccc23)o1	18	-11	31	.	11	49*
O=C(CC1C(=O)NCCN1CC1CCCCC1)NCc1ccc(F)cc1 (centres undefined)	-16	-22	5	-1	0	5
SMILES	OX1R antag-1	CHO parental Ca	TAAR1 antagonist	GPR7 antagonist	TAAR1 agonist	OX1R antag-2	others
CN(C)c1ccc(NC(=O)Nc2cccc(Cl)c2)cc1	-6	-4	43	-6	31	27
O=C(COC(=O)Cc1ccc(S(=O)(=O)N2CCOCC2)s1)Nc1ccc(F)cc1F	-8	-4	11	.	4	-3
CCNC(=O)C1(C)CCN(Cc2ccc(-c3ccccc3)cc2)C1 (centres undefined)	.	.	-15	.	0	.
CCn1c(Cc2ccccc2)nnc1SCc1ccc([N+](=O)[O-])cc1	-22	-9	-12	32*	1	16	GPR7 antag conf=14;MCHR1 antag=-2
Cc1ccccc1CC1(CO)CCCN(C(=O)c2ccccc2N(C)C)C1 (centres undefined)	-19	-38	1	31*	9	15	GPR7 antag conf=36*;MCHR1 antag=31*
O=C(NS(=O)(=O)c1cccc(F)c1)[C@H]1O[C@@H](n2ccc(=O)[nH]c2=O)[C@H](O)[C@@H]1O	.	.	-28	.	2	.
CC(=O)Nc1ccc(NC(=O)COC(=O)C2c3ccccc3Oc3ccccc32)cc1	.	.	4	23*	5	.	GPR7 antag conf=3;MCHR1 antag=7
O=C(Nc1ccc(S(=O)(=O)N2CCCCC2)cc1)c1ccc(CN2CCc3ccccc3C2)cc1	-10	47*	4	25*	5	16	GPR7 antag conf=49*;MCHR1 antag=57*
N#Cc1ccc(NC(=O)Nc2ccc(Cl)cc2)cc1	68*	75*	2	30*	32	100*	GPR7 antag conf=58*;MCHR1 antag=57*
Cc1cccc(NC(=O)CNC(=O)[C@H](CCc2ccccc2)NC(=O)[C@H]2O[C@@H](n3cnc4c(N)ncnc43)[C@H](O)[C@@H]2O)c1C	.	.	-27	.	6	.
O=C(/C=C/Nc1ccccc1Br)c1ccccn1	-1	-12	16	30*	12	36	GPR7 antag conf=5;MCHR1 antag=21
CCN(CC#CCC(O)(c1ccccc1)C1CCCC1)C(C)C (centres undefined)	-18	-22	3	29*	11	20	GPR7 antag conf=3;MCHR1 antag=-1
COc1ccc(/C=C2\CCc3ccccc3C2=O)cc1O	-7	-12	-9	25*	6	4	GPR7 antag conf=30*;MCHR1 antag=34*
NCC12CC3CC(C1)CC(c1ccc(Br)cc1)(C3)C2	-8	-4	22	48*	42*	2	GPR7 antag conf=29*;MCHR1 antag=33*
COC(=O)Cn1c(O)c(N=NC(=O)CNC(=O)c2ccncc2)c2ccccc21	-11	-11	-22	-1	2	70*
CC(NC(=O)Nc1cccc(Cl)c1)C(c1cccs1)N1CCCC1 (centres undefined)	-17	-18	-13	-3	28	3
